MrgX1 allo act: allosterically activates human MrgX1 receptor signaling | 310,000 compounds, 0.63% hits | MrgX1-HEK293, Fluo-4 calcium flux, FDSS; active compounds read high | B-score at 10 µM | Q96LB2;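 active = plate-corrected calcium response at least 3 library SD above typical, normal starting fluorescence, not activating the receptor alone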;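 note: compound read alongside a low EC10 to EC30 dose of BAM8-22 agonist; peak minus trough fluorescence over baseline measured at the second addition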
Target sequence (Q96LB2 whole entry, looked up): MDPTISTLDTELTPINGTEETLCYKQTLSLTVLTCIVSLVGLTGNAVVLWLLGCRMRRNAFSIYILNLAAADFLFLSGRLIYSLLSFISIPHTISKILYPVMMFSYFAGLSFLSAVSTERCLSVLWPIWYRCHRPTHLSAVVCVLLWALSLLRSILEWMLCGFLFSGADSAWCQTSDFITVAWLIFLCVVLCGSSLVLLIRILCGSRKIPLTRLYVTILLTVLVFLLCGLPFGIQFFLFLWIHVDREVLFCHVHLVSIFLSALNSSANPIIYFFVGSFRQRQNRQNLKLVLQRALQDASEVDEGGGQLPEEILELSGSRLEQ
MrgX1 agonist: agonists of human MrgX1 receptor. Q96LB2. MrgX1-HEK293 cells, Fluo-4 calcium fluorescence, agonist mode; active compounds read high. B-score at 10 µM. 310,000 compounds, 0.44% hits;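 active = calcium response B-score plate-corrected fluorescence ratio at least 3 library SD, with starting fluorescence B-score inside 5 SD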
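Material: MrgX1-expressing HEK293 cells / Dosing: compound as first of three additions / Incubation: overnight seeding, then 1 h dark dye loading / Signal: Fluo-4 NW calcium fluorescence / Evaluation: B-scored fluorescence response ratio / Benchmarks: positive and negative control wells on each plate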
MrgX1 antagonist: antagonists of human MrgX1 receptor; Q96LB2; MRGX1-HEK293 calcium flux, Fluo-4, BAM8-22 antagonism; active compounds read low; B-score at 10 µM; 310,000 compounds, 1.3% hits;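 active = calcium-response B-score plate-corrected more than 3 library SD below zero, starting fluorescence within 5 deviations, no agonist response on first addition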;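 note: peak minus trough fluorescence over baseline after final BAM8-22 challenge near maximal dose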
RGS4 inh: inhibitors of human RGS4. 310,000 compounds, 0.45% hits. B-score at 10 µM. HEK293 M3R/RGS4 inducible, Fluo-4 calcium flux; active compounds read high; triggered by carbachol at its EC20;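 active = B-score, a plate-corrected calcium signal, over three deviations above library mean, with baseline fluorescence within five deviations of library mean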;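 note: RGS4 expression induced by doxycycline in cells with stable M3 receptor; B-score is computed from the integrated fluorescence ratio over baseline after carbachol; higher B-score means a larger calcium signal and so more RGS4 inhibition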
Target sequence (P49798 whole entry, looked up): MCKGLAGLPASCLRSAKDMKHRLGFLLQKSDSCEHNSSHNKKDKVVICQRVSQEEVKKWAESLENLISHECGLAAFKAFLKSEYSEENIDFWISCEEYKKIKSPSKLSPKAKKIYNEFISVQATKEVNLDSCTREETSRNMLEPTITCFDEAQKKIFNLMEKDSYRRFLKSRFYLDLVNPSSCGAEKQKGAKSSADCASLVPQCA
RGS4 act: RGS4 potentiation or activation. 310,000 compounds, 0.92% hits. B-score at 10 µM. AID 463111. HEK293 M3R/inducible RGS4, carbachol calcium flux Fluo4; active compounds read low;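 active = B-score of the integrated calcium signal more than 4 SD below the library mean, with starting fluorescence not abnormally high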;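 note: negative B-score means reduced calcium response which marks RGS4 activation or potentiation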
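Assay system: HEK293 FlpIn-TREx cells, stable M3R, doxycycline-inducible RGS4 / Probe or stimulus: carbachol, ECmax concentration / Times: overnight RGS4 induction, 30 min dye load 37 °C, 20 min compound RT / Signal: kinetic calcium fluorescence imaging with Fluo4-AM dye, 2 µM / Measure: Agonist-evoked peak-minus-minimum fluorescence over baseline, integrated ratio, B score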
The depositor's hits bear a star; i = inactive; . = not tested or not shown; ! = a repeat was not active. Hits are enriched below; roughly 3.5% of the tested compounds scored in any of these assays.

SMILES	MrgX1 allo act	MrgX1 agonist	MrgX1 antagonist	RGS4 inh	RGS4 act
CN1C(=O)/C(=C/c2ccc(N3CCCCCC3)o2)C(=O)NC1=S	i	32*	i	i	i
CCN(CC)c1ccc(N=Cc2c(O)n(Cc3ccccc3)c(=O)[nH]c2=O)cc1	i	i	i	i	-7.27*!
Oc1cccc(/C=N/NP(=S)(c2ccccc2)c2ccccc2)c1	i	i	i	i	i
COC(=O)C1=C(c2ccc(S(C)(=O)=O)cc2)C[C@@H]2CC[C@H]1N2C(=O)NCc1ccccc1	i	i	i	i	i
O=C(O)c1ccc(NC(=O)N2C[C@H]3C[C@@H](C2)c2cccc(=O)n2C3)cc1	i	i	i	i	-10.1*
Cc1nc2ccccc2c(=O)n1-c1cc(F)ccc1F	i	i	i	i	i
CC(O)(CS(=O)(=O)c1ccccc1)C(=O)Nc1cccc(C(F)(F)F)c1 (configuration not stated)	i	i	i	i	i
O=c1c2ccccc2[se]n1-c1ccccc1	i	40.3*	i	i	i
Cc1ccc(/C=C2/C(=O)NC(=O)N(Cc3ccc(F)cc3)C2=O)o1	i	i	i	11.4*	i
Cc1c(C(=O)N2CCC3(CC2)OCCO3)oc2ccc(S(=O)(=O)N3CCCCC3)cc12	i	i	-5.27*	i	i
O=C1NC(=O)C(=Cc2ccc(OCCOc3ccc([N+](=O)[O-])cc3)cc2)C(=O)N1	i	i	-4.85*	i	i
O=C1/C(=C\c2ccccc2)C2OCC=C3CN4CCC56c7ccccc7N1C5C2C3CC46 (configuration not stated)	i	i	-6.62*	i	i
CCN(CCO)c1ccc(N=Cc2c(O)n(C)c(=S)[nH]c2=O)cc1	i	43.3*	i	i	i
C=C1C(=O)O[C@@H]2C[C@@H](C)[C@@H]3C4OC4C(=O)[C@@]3(C)[C@@H](O)[C@H]12 (some centres not stated)	i	i	i	5.15*	i
CN(C)c1ccc(/C=C/C=C2/C(=O)NC(=O)N(c3ccccc3)C2=O)cc1	.	.	.	i	i
CCCCNC(=O)NC(C(N)=O)P(=O)(OCC)OCC (configuration not stated)	i	i	i	i	i
CN1/C(=C\C=C\C2=[N+](C)c3ccc4ccccc4c3C2(C)C)C(C)(C)c2ccccc21	i	i	i	.	.
CC[C@@H]1C(=O)OC[C@@H]1Cc1cncn1C	8.74*	i	i	.	.
Cc1ccnc(NS(=O)(=O)c2ccc(N=Cc3c(O)n(C)c(=O)n(C)c3=O)cc2)n1	6.59*	i	i	i	i
CN1CCN(c2ccc(N)cc2Cl)CC1	i	i	-5.26*	i	i
CCN(CC)c1ccc(/C=N/c2sc3c(c2C#N)C2CCN3CC2)c(O)c1	16.7*	i	i	.	.
C/C(=N\N1CCCCCC1)c1c(O)n(-c2ccc(C)cc2)c(=O)[nH]c1=O	i	i	i	i	i
Clc1ccc(CO/N=C(\Cn2ccnc2)c2ccc(Cl)cc2Cl)c(Cl)c1	i	i	i	i	i
Cc1ccc(OCC(=O)NCCN2CCN(C(=O)COc3ccc(C)cc3)CC2)cc1	i	i	i	i	i
C=C(C=O)CC1CC(O)[C@]2(C)OC3C[C@@H]4OC5C[C@]6(C)O[C@]7(C)CCC8OC9C[C@]%10(C)OC(/C(C)=C\CO)C(O)CC%10OC9CC(C)C8OC7CC6O[C@]5(C)C/C=C\C4OC3CC2O1 (some centres not stated)	i	i	i	.	.
SMILES	MrgX1 allo act	MrgX1 agonist	MrgX1 antagonist	RGS4 inh	RGS4 act
O=S(=O)(NC1CCCCC1)OCC(Cl)(Cl)Cl	i	i	i	i	i
C/C=C1/CC(C)C(C)(O)C(=O)OCC2CCN3CCC(OC1=O)C23 (configuration not stated)	i	i	i	i	-8.22*
CN1C(=O)/C(=C\c2ccc(N3CCCCCC3)cc2)C(=O)NC1=S	i	i	i	i	i
CCN1CCN(CC(c2ccccc2)c2ccccc2)CC1	i	i	i	i	-7.02*
O=[N+]([O-])c1cc(O)c(O)c([N+](=O)[O-])c1	i	i	-5.37*	.	.
Cc1cc(N2CCCCC2)ccc1C=C1C(=O)N(C)C(=S)N(C)C1=O	i	i	i	i	i
C/C(=N\NC(=O)c1ccccc1)c1c(O)n(C2CCCCC2)c(=O)[nH]c1=O	i	i	i	i	i
CCOc1cc2c(cc1OCC)-n1cccc1C(c1ccc(OC)cc1)NC2 (configuration not stated)	i	i	-8.45*	i	i
O=C(CCN1CCCCC1)Nc1ccc(Cl)cc1C(=O)c1ccccc1	i	i	i	i	i
O=C(COc1ccc(Cl)cc1)N(c1ccccc1Cl)C1CN2CCC1CC2 (configuration not stated)	i	i	i	i	i
COc1ccc(C(=O)C2CCCN(CCO)C2)c(C)c1 (configuration not stated)	i	i	i	i	i
O=C(O)C(O)(c1ccccc1)C1CCCCC1 (configuration not stated)	i	i	i	i	i
COc1ccc(/C=C/C2=CCN(C)CC2)cc1	i	i	i	i	i
CN(C)Cc1ccccc1OC(=O)N(C)C	i	i	i	i	i
COc1ccccc1N1CCN(Cc2ccc(Br)s2)CC1	i	i	i	i	i
O=C1NC(=O)N(Cc2ccccc2Cl)C(=O)/C1=C/c1cccs1	i	i	i	i	i
O=P(Nc1cccnc1)(Oc1ccccc1Cl)Oc1ccccc1Cl	i	i	i	i	-8.41*
Cc1cc(OC(=O)c2ccco2)c2c3c(c(=O)oc2c1)CCCC3	i	i	i	i	i
CCOC(=O)C1(CCc2ccccc2)CCN(Cc2cccc3c2OCO3)CC1	i	i	i	i	-7.54*
COC(=O)C1=C(c2cccc(OC)c2OC)C[C@@H]2CC[C@H]1N2C(=O)NCc1ccccc1	i	i	i	i	i
Cc1cc(OC(=O)c2cccs2)c2c3c(c(=O)oc2c1)CCCC3	i	i	i	i	-7.34*
Cn1cc(/C=C2\C(=O)NC(=O)N(c3ccccc3)C2=O)c2ccccc21	i	i	i	i	-7.82*
Cc1cc(C=C2C(=O)N(C)C(=S)N(C)C2=O)c(C)n1C1CCCCC1	i	47*	i	i	i
Fc1ccc(Cn2nnnc2CN2CCC(n3nnc4cc(C(F)(F)F)ccc43)CC2)cc1	i	i	i	i	i
Clc1ccc(C(OCCN2CCCCC2)c2ccccc2)cc1 (configuration not stated)	i	i	i	.	.
CC1=C(C(=O)O)N2C(=O)[C@@H](NC(=O)CCCC(=O)O)[C@H]2SC1	i	i	i	i	i
O=C1C(=O)c2cccc3cccc1c23	i	26.8*	i	i	i
